Tests used:
[1] = system: Bacillus subtilis; assay: Antibacterial activity against Bacillus subtilis ATCC 6633 at 4 mg/ml after 24 hrs by agar diffusion test; assay type: functional, organism-based
In short: (§1)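 Agar diffusion: bacteria grown 24 h at 37 °C on nutrient agar; wells cut in the seeded agar are filled with compound solution in DMSO. Read-out is the diameter of the clear zone around the application point.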

[2] = system: Micrococcus luteus; assay: Antibacterial activity against Micrococcus luteus ATCC 9631 at 20 mg/ml after 24 hrs by agar diffusion test; assay type: functional, organism-based; in short: as §1
[3] = system: Bacillus; assay: Antibacterial activity against Bacillus idosus B 241 at 4 mg/ml after 24 hrs by agar diffusion test; assay type: functional, organism-based; in short: as §1
[4] = system: Bacillus subtilis; assay: Antibacterial activity against Bacillus subtilis ATCC 6633 at 20 mg/ml after 24 hrs by agar diffusion test; assay type: functional, organism-based; in short: as §1
[5] = system: Bacillus mycoides; assay: Antibacterial activity against Bacillus mycoides DSMZ 274 at 4 mg/ml after 24 hrs by agar diffusion test; assay type: functional, organism-based; in short: as §1
[6] = system: Bacillus cereus; assay: Antibacterial activity against Bacillus cereus ATCC 11778 at 4 mg/ml after 24 hrs by agar diffusion test; assay type: functional, organism-based; in short: as §1
[7] = system: Acinetobacter johnsonii; assay: Antibacterial activity against Acinetobacter johnsonii ATCC 17909 at 20 mg/ml after 24 hrs by agar diffusion test; assay type: functional; in short: as §1
[8] = system: Bacillus cereus; assay: Antibacterial activity against Bacillus cereus ATCC 11778 at 20 mg/ml after 24 hrs by agar diffusion test; assay type: functional, organism-based; in short: as §1
[9] = system: Priestia megaterium; assay: Antibacterial activity against Bacillus megaterium NRRL 1353895 at 20 mg/ml after 24 hrs by agar diffusion test; assay type: functional, organism-based; in short: as §1
[10] = system: Micrococcus luteus; assay: Antibacterial activity against Micrococcus luteus ATCC 9631 at 4 mg/ml after 24 hrs by agar diffusion test; assay type: functional, organism-based; in short: as §1
[11] = system: Micrococcus luteus; assay: Antibacterial activity against Sarcina lutea ATCC 9341 at 4 mg/ml after 24 hrs by agar diffusion test; assay type: functional, organism-based; in short: as §1
[12] = system: Acinetobacter johnsonii; assay: Antibacterial activity against Acinetobacter johnsonii ATCC 17909 at 4 mg/ml after 24 hrs by agar diffusion test; assay type: functional; in short: as §1
[13] = system: Micrococcus luteus; assay: Antibacterial activity against Sarcina lutea ATCC 9341 at 20 mg/ml after 24 hrs by agar diffusion test; assay type: functional, organism-based; in short: as §1
[14] = system: Bacillus mycoides; assay: Antibacterial activity against Bacillus mycoides DSMZ 274 at 20 mg/ml after 24 hrs by agar diffusion test; assay type: functional, organism-based; in short: as §1
[15] = system: Priestia megaterium; assay: Antibacterial activity against Bacillus megaterium NRRL 1353895 at 4 mg/ml after 24 hrs by agar diffusion test; assay type: functional, organism-based; in short: as §1
[16] = system: Bacillus; assay: Antibacterial activity against Bacillus idosus B 241 at 20 mg/ml after 24 hrs by agar diffusion test; assay type: functional, organism-based; in short: as §1

Sequence: GENTAMICIN
- inhibition zone (IZ) [1]: 27 mm
- inhibition zone (IZ) [2]: 38 mm
- inhibition zone (IZ) [3]: 29 mm
- inhibition zone (IZ) [4]: 30 mm
- inhibition zone (IZ) [5]: 28 mm
- inhibition zone (IZ) [6]: 26 mm
- inhibition zone (IZ) [7]: 39 mm
- inhibition zone (IZ) [8]: 29 mm
- inhibition zone (IZ) [9]: 36 mm
- inhibition zone (IZ) [10]: 28 mm
- inhibition zone (IZ) [11]: 28 mm
- inhibition zone (IZ) [12]: 31 mm
- inhibition zone (IZ) [13]: 34 mm
- inhibition zone (IZ) [14]: 32 mm
- inhibition zone (IZ) [15]: 30 mm
- inhibition zone (IZ) [16]: 35 mm

From ChEMBL document CHEMBL1932986, “Synthesis and in vitro antimycobacterial activity of compounds derived from (R)- and (S)-2-amino-1-butanol - The crucial role of the configuration” (Eur J Med Chem, 2012)
